Experimental data reported in ChEMBL document CHEMBL1806414, “Synthesis and anticonvulsant activity of 7-phenyl-6,7-dihydro-[1,2,4]triazolo[1,5-a]pyrimidin-5(4H)-ones and their derivatives” (Eur J Med Chem, 2011).
Active and inactive are the calls of the source. The rule behind the calls is not given here.

Assays:
Mus musculus [1] = test: Anticonvulsant activity in Kunming mouse assessed as inhibition of bicuculline-induced tonic seizures at 30 mg/kg, ip after 0.5 hrs; type: functional; parameters: scale not given: the % may be the effect or the level left; settings: route intraperitoneal
Method in brief: (§1)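 Kunming mice (18–22 g, 10/group) received test compound i.p. in DMSO; 0.5 h later bicuculline, 5.4 mg/kg, was given s.c. within 15–45 min of preparation. Mice were isolated and observed for at least 0.5 h for clonic seizures, tonic seizures and lethality.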

Mus musculus [2] = test: Anticonvulsant activity in Kunming mouse assessed as inhibition of bicuculline-induced death at 30 mg/kg, ip after 0.5 hrs; type: functional; parameters: scale not given: the % may be the effect or the level left; settings: route intraperitoneal; method in brief: as §1
Mus musculus [3] = test: Anticonvulsant activity in Kunming mouse assessed as inhibition of subcutaneous pentylenetetrazol-induced clonic seizures at 50 mg/kg, ip after 0.5 hrs; type: functional; parameters: scale not given: the % may be the effect or the level left
Method in brief: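 Compound or vehicle (DMSO) given i.p. to KunMing mice, 10 per group, before the pentylenetetrazol challenge. Mice were held in individual cages and observed for 0.5 h. Clonic seizures, tonic seizures (hind-leg extension) and deaths were counted.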

Mus musculus [4] = test: Anticonvulsant activity in Kunming mouse assessed as inhibition of thiosemicarbazide-induced tonic seizures at 30 mg/kg, ip after 2.5 hrs; type: functional; parameters: scale not given: the % may be the effect or the level left; settings: route intraperitoneal
Method in brief: (§2)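 Thiosemicarbazide, 50 mg/kg i.p., was given 0.5 h after compound or DMSO to KunMing mice, 10 per group. Mice were caged individually and observed for 2.5 h for clonic and tonic seizures and deaths.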

Mus musculus [5] = test: Anticonvulsant activity against maximal electric shock-induced seizures in ip dosed Kunming mouse assessed as median effective dose; type: functional
Method in brief: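 Phase-II MES test in KunMing mice (18–22 g), DMSO vehicle, corneal electrode stimulus 0.2 s. Groups of 10 mice got a range of i.p. doses until at least three points fell within 10–90% seizure protection, giving the median effective dose. Endpoint is abolition of tonic hind-leg extension.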

Mus musculus [6] = test: Anticonvulsant activity in Kunming mouse assessed as inhibition of isoniazid-induced clonic seizures at 50 mg/kg, ip after 1 hrs; type: functional; parameters: scale not given: the % may be the effect or the level left; settings: route intraperitoneal
Mus musculus [7] = organism: Mus musculus; test: Protective index, ratio of TD50 for neurotoxicity in Kunming mouse to ED50 for inhibition of MES-induced seizures in Kunming mouse; type: functional
Mus musculus [8] = test: Anticonvulsant activity in Kunming mouse assessed as inhibition of 3-mercaptopropionic acid-induced tonic seizures at 30 mg/kg, ip after 0.5 hrs; type: functional; parameters: scale not given: the % may be the effect or the level left; settings: route intraperitoneal
Method in brief: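 Kunming mice (18–22 g, 10/group) received test compound i.p. in DMSO; 0.5 h later 3-mercaptopropionic acid, 60 mg/kg in saline, was given s.c. Mice were scored for clonic seizures, tonic seizures (hind-leg extension) and deaths.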

Mus musculus [9] = test: Anticonvulsant activity in Kunming mouse assessed as inhibition of bicuculline-induced clonic seizures at 30 mg/kg, ip after 0.5 hrs; type: functional; parameters: scale not given: the % may be the effect or the level left; settings: route intraperitoneal
Method in brief: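 Bicuculline, 5.4 mg/kg s.c. and used within 15–45 min of preparation, was given 0.5 h after i.p. compound or DMSO to KunMing mice, 10 per group. Mice were isolated and observed for at least 0.5 h for clonic seizures, tonic seizures and lethality.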

Mus musculus [10] = test: Anticonvulsant activity in Kunming mouse assessed as inhibition of 3-mercaptopropionic acid-induced clonic seizures at 30 mg/kg, ip after 0.5 hrs; type: functional; parameters: scale not given: the % may be the effect or the level left; settings: route intraperitoneal
Method in brief: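 3-Mercaptopropionic acid, 60 mg/kg in saline, was injected s.c. 0.5 h after i.p. compound or DMSO in KunMing mice, 10 per group. Clonic and tonic seizures and deaths were scored.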

Mus musculus [11] = test: Anticonvulsant activity in Kunming mouse assessed as inhibition of thiosemicarbazide-induced clonic seizures at 30 mg/kg, ip after 2.5 hrs; type: functional; parameters: scale not given: the % may be the effect or the level left; settings: route intraperitoneal; method in brief: as §2
Mus musculus [12] = test: Anticonvulsant activity in Kunming mouse assessed as inhibition of subcutaneous pentylenetetrazol-induced tonic seizures at 50 mg/kg, ip after 0.5 hrs; type: functional; parameters: scale not given: the % may be the effect or the level left
Mus musculus [13] = test: Anticonvulsant activity in Kunming mouse assessed as inhibition of isoniazid-induced tonic seizures at 50 mg/kg, ip after 1 hrs; type: functional; parameters: scale not given: the % may be the effect or the level left; settings: route intraperitoneal
Method in brief: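 Isoniazid given at 250 mg/kg, a dose convulsing all controls, to KunMing mice pretreated i.p. with compound or DMSO. Mice were caged individually and observed for 1 h, counting clonic seizures, tonic seizures and deaths.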

Mus musculus [14] = test: Neurotoxicity in Kunming mouse at 300 mg/kg, ip after 0.5 hrs; type: toxicity, organism-based; parameters: dose 300 mg/kg, route intraperitoneal; settings: in vivo
Method in brief: (§3)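 Rotarod neurotoxicity in KunMing mice (18–22 g) trained on a 3.2 cm diameter rod at 10 rpm. Compounds in DMSO were given i.p. at 30, 100 and 300 mg/kg, three mice per dose, and tested at 0.5 h and 4 h after dosing.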

[15] = Neurotoxicity in ip dosed Kunming mouse by rotarod test; type: toxicity, organism-based; settings: in vivo
Method in brief: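 Phase-II rotarod test in KunMing mice trained on a 3.2 cm rod at 10 rpm, DMSO vehicle. Groups of 10 mice got graded i.p. doses until at least three points fell within 10–90% minimal neurotoxicity, giving the median toxic dose.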

Mus musculus [16] = test: Anticonvulsant activity in Kunming mouse assessed as protection against maximal electric shock-induced seizures at 300 mg/kg, ip measured after 0.5 hrs; type: functional, organism-based; parameters: dose 300 mg/kg
Method in brief: (§4)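 KunMing mice (18–22 g), compounds dissolved in DMSO, given i.p. at 30, 100 and 300 mg/kg, three mice per dose. Current applied through corneal electrodes for 0.2 s at 0.5 h and 4 h after dosing. Protection is abolition of tonic hind-leg extension, scored as protected/tested.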

Mus musculus [17] = test: Anticonvulsant activity in Kunming mouse assessed as protection against maximal electric shock-induced seizures at 30 mg/kg, ip measured after 4 hrs; type: functional, organism-based; parameters: dose 30 mg/kg; method in brief: as §4
Mus musculus [18] = test: Neurotoxicity in Kunming mouse at 100 mg/kg, ip after 0.5 hrs; type: toxicity, organism-based; parameters: dose 100 mg/kg, route intraperitoneal; settings: in vivo; method in brief: as §3
Mus musculus [19] = test: Anticonvulsant activity in Kunming mouse assessed as protection against maximal electric shock-induced seizures at 300 mg/kg, ip measured after 4 hrs; type: functional, organism-based; parameters: dose 300 mg/kg; method in brief: as §4
Mus musculus [20] = test: Anticonvulsant activity in Kunming mouse assessed as protection against maximal electric shock-induced seizures at 100 mg/kg, ip measured after 4 hrs; type: functional, organism-based; parameters: dose 100 mg/kg; method in brief: as §4
Mus musculus [21] = test: Neurotoxicity in Kunming mouse at 300 mg/kg, ip after 4 hrs; type: toxicity, organism-based; parameters: dose 300 mg/kg, route intraperitoneal; settings: in vivo; method in brief: as §3
Mus musculus [22] = test: Neurotoxicity in Kunming mouse at 100 mg/kg, ip after 4 hrs; type: toxicity, organism-based; parameters: dose 100 mg/kg, route intraperitoneal; settings: in vivo; method in brief: as §3
Mus musculus [23] = test: Anticonvulsant activity in Kunming mouse assessed as protection against maximal electric shock-induced seizures at 100 mg/kg, ip measured after 0.5 hrs; type: functional, organism-based; parameters: dose 100 mg/kg; method in brief: as §4
Mus musculus [24] = test: Anticonvulsant activity in Kunming mouse assessed as protection against maximal electric shock-induced seizures at 30 mg/kg, ip measured after 0.5 hrs; type: functional, organism-based; parameters: dose 30 mg/kg; method in brief: as §4
Mus musculus [25] = test: Anticonvulsant activity in Kunming mouse assessed as inhibition of isoniazid-induced death at 50 mg/kg, ip after 1 hrs; type: functional; parameters: scale not given: the % may be the effect or the level left; settings: route intraperitoneal

`NC(=O)N1c2ccccc2C=Cc2ccccc21` [CARBAMAZEPINE] showed an Activity (Mus musculus [1]) of 0%, an Activity (Mus musculus [2]) of 20% and an Activity (Mus musculus [3]) of 100%. For the same compound, the Activity (Mus musculus [4]) was 0%, the ED50 (Mus musculus [5]) was 11.8 mg/kg and the Activity (Mus musculus [6]) was 50%. For the same compound, the “Ratio TD50/ED50” value (Mus musculus [7]) was 6.4, the Activity (Mus musculus [8]) was 0% and the Activity (Mus musculus [9]) was 100%. The Activity (Mus musculus [10]) was 100%, the Activity (Mus musculus [11]) was 100% and the Activity (Mus musculus [12]) was 0%. It also gave an Activity (Mus musculus [13]) of 0%.

With `O=C1CC(c2ccccc2Br)n2ncnc2N1` (stereo not drawn) the Activity (Mus musculus [1]) was 10%, the Activity (Mus musculus [14]) was “Non-toxic” and the TD50 [15] was 685 mg/kg. The Activity (Mus musculus [2]) was 50%, the Activity (Mus musculus [16]) was “Active” and the Activity (Mus musculus [17]) was “inactive”. The Activity (Mus musculus [18]) was “Non-toxic”, the Activity (Mus musculus [3]) was 0% and the Activity (Mus musculus [4]) was 0%. The Activity (Mus musculus [19]) was “inactive”, the ED50 (Mus musculus [5]) was 19.7 mg/kg and the Activity (Mus musculus [20]) was “inactive”. The Activity (Mus musculus [21]) was “Non-toxic”, the Activity (Mus musculus [6]) was 100% and the “Ratio TD50/ED50” value (Mus musculus [7]) was 34.8. It also gave an Activity (Mus musculus [8]) of 0%, an Activity (Mus musculus [9]) of 100% and an Activity (Mus musculus [10]) of 100%. The Activity (Mus musculus [11]) was 100%, the Activity (Mus musculus [22]) was “Non-toxic” and the Activity (Mus musculus [23]) was “Active”. The Activity (Mus musculus [24]) was “Active”, the Activity (Mus musculus [12]) was 0% and the Activity (Mus musculus [13]) was 0%. For the same compound, the Activity (Mus musculus [25]) was 30%.
